Values joined by “and” are separate entries in the source; they are usually repeats but may differ in a detail not shown here. Identical values can stand only once.
Tested on: HEK-293T
Experiment: Multiplex assay against HEK293T
Assay type: toxicity, cell-based
Conditions: human
Summary of the method: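 Four dyes were applied at seeding to live cells: Hoechst33342, BioTracker Green Microtubule Cytoskeleton Dye, MitoTracker Red and Annexin V Alexa Fluor 680. Imaging after compound addition used a CQ1 microscope at 37°C and 5% CO2. CellPathfinder machine-learning gating then sorted cells into Hoechst high-intensity objects or normal cells, normal cells into healthy, pyknosed or fragmented nuclei, and pyknosed cells into mitotic or apoptotic, with tubulin, mitochondrial-mass and membrane-permeability phenotypes given as per cents of healthy-nucleus cells.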

[1] = 12 h, 1 µM, compound concentration 1 uM
[2] = 12 h, 10 µM, compound concentration 10 uM
[3] = 24 h, 1 µM, compound concentration 1 uM
[4] = 24 h, 10 µM, compound concentration 10 uM
[5] = 48 h, 1 µM, compound concentration 1 uM
[6] = 48 h, 10 µM, compound concentration 10 uM

COc1ccc2[nH]c(I)c(CCNC(C)=O)c2c1 [IODOMELATONIN]
Population Apoptotic (%) [1]: 42% and 59% | Population Fragmented Nuclei (%) [1]: 4% and 5% | Population Healthy Nuclei (%) [1]: 80% and 84% | Population Hoechst High Intensity Objects (%) [1]: 5% and 7% | Population Membrane Permeable-Phenotype (%) [1]: 1% and 0% | Population Mitochondria Different-Phenotype (%) [1]: 43% and 64% | Population Mitotic Cells (%) [1]: 57% and 40% | Population Normal (%) [1]: 94% and 92% | Population Pyknosed Nuclei (%) [1]: 14% and 10% | Population Tubulin-Different-Phenotype (%) [1]: 35% and 32% | Total Cell Count [1]: 388 and 400 | Population Apoptotic (%) [2]: 38% and 46% | Population Fragmented Nuclei (%) [2]: 11% and 8% | Population Healthy Nuclei (%) [2]: 77% | Population Hoechst High Intensity Objects (%) [2]: 8% and 12% | Population Membrane Permeable-Phenotype (%) [2]: 0% | Population Mitochondria Different-Phenotype (%) [2]: 52% and 62% | Population Mitotic Cells (%) [2]: 61% and 53% | Population Normal (%) [2]: 91% and 87% | Population Pyknosed Nuclei (%) [2]: 10% and 14% | Population Tubulin-Different-Phenotype (%) [2]: 29% and 25% | Total Cell Count [2]: 445 and 316 | Population Apoptotic (%) [3]: 38% and 44% | Population Fragmented Nuclei (%) [3]: 8% and 9% | Population Healthy Nuclei (%) [3]: 80% and 78% | Population Hoechst High Intensity Objects (%) [3]: 3% and 8% | Population Membrane Permeable-Phenotype (%) [3]: 1% and 0% | Population Mitochondria Different-Phenotype (%) [3]: 24% and 37% | Population Mitotic Cells (%) [3]: 61% and 55% | Population Normal (%) [3]: 96% and 91% | Population Pyknosed Nuclei (%) [3]: 11% | Population Tubulin-Different-Phenotype (%) [3]: 23% and 14% | Total Cell Count [3]: 511 and 497 | Population Apoptotic (%) [4]: 32% and 40% | Population Fragmented Nuclei (%) [4]: 11% and 5% | Population Healthy Nuclei (%) [4]: 77% and 81% | Population Hoechst High Intensity Objects (%) [4]: 5% and 9% | Population Membrane Permeable-Phenotype (%) [4]: 1% and 0% | Population Mitochondria Different-Phenotype (%) [4]: 31% and 48% | Population Mitotic Cells (%) [4]: 67% and 59% | Population Normal (%) [4]: 94% and 90% | Population Pyknosed Nuclei (%) [4]: 10% and 12% | Population Tubulin-Different-Phenotype (%) [4]: 25% and 21% | Total Cell Count [4]: 568 and 360 | Population Apoptotic (%) [5]: 26% and 31% | Population Fragmented Nuclei (%) [5]: 12% | Population Healthy Nuclei (%) [5]: 79% | Population Hoechst High Intensity Objects (%) [5]: 4% and 5% | Population Membrane Permeable-Phenotype (%) [5]: 1% | Population Mitochondria Different-Phenotype (%) [5]: 19% and 22% | Population Mitotic Cells (%) [5]: 73% and 68% | Population Normal (%) [5]: 95% and 94% | Population Pyknosed Nuclei (%) [5]: 7% and 8% | Population Tubulin-Different-Phenotype (%) [5]: 16% and 14% | Total Cell Count [5]: 770 and 622 | Population Apoptotic (%) [6]: 23% and 25% | Population Fragmented Nuclei (%) [6]: 16% and 15% | Population Healthy Nuclei (%) [6]: 77% and 75% | Population Hoechst High Intensity Objects (%) [6]: 1% and 2% | Population Membrane Permeable-Phenotype (%) [6]: 1% and 0% | Population Mitochondria Different-Phenotype (%) [6]: 16% and 24% | Population Mitotic Cells (%) [6]: 76% and 74% | Population Normal (%) [6]: 98% and 97% | Population Pyknosed Nuclei (%) [6]: 5% and 9% | Population Tubulin-Different-Phenotype (%) [6]: 11% and 16% | Total Cell Count [6]: 860 and 613

O=C(NCCN1CCC(n2c(=O)[nH]c3cc(Cl)ccc32)CC1)c1ccc(F)cc1 [HALOPEMIDE]
Population Apoptotic (%) [1]: 46% and 43% | Population Fragmented Nuclei (%) [1]: 5% | Population Healthy Nuclei (%) [1]: 81% and 79% | Population Hoechst High Intensity Objects (%) [1]: 7% and 10% | Population Membrane Permeable-Phenotype (%) [1]: 0% | Population Mitochondria Different-Phenotype (%) [1]: 54% and 62% | Population Mitotic Cells (%) [1]: 53% and 56% | Population Normal (%) [1]: 92% and 89% | Population Pyknosed Nuclei (%) [1]: 13% and 15% | Population Tubulin-Different-Phenotype (%) [1]: 42% and 29% | Total Cell Count [1]: 334 and 373 | Population Apoptotic (%) [2]: 39% and 65% | Population Fragmented Nuclei (%) [2]: 5% and 6% | Population Healthy Nuclei (%) [2]: 74% and 72% | Population Hoechst High Intensity Objects (%) [2]: 14% and 13% | Population Membrane Permeable-Phenotype (%) [2]: 0% and 1% | Population Mitochondria Different-Phenotype (%) [2]: 76% and 84% | Population Mitotic Cells (%) [2]: 60% and 34% | Population Normal (%) [2]: 85% and 86% | Population Pyknosed Nuclei (%) [2]: 20% and 21% | Population Tubulin-Different-Phenotype (%) [2]: 68% and 59% | Total Cell Count [2]: 460 and 319 | Population Apoptotic (%) [3]: 40% | Population Fragmented Nuclei (%) [3]: 7% and 9% | Population Healthy Nuclei (%) [3]: 79% | Population Hoechst High Intensity Objects (%) [3]: 3% and 6% | Population Membrane Permeable-Phenotype (%) [3]: 1% and 0% | Population Mitochondria Different-Phenotype (%) [3]: 35% and 37% | Population Mitotic Cells (%) [3]: 59% | Population Normal (%) [3]: 96% and 93% | Population Pyknosed Nuclei (%) [3]: 12% and 11% | Population Tubulin-Different-Phenotype (%) [3]: 24% and 21% | Total Cell Count [3]: 471 and 508 | Population Apoptotic (%) [4]: 27% and 64% | Population Fragmented Nuclei (%) [4]: 8% and 9% | Population Healthy Nuclei (%) [4]: 72% and 70% | Population Hoechst High Intensity Objects (%) [4]: 8% | Population Membrane Permeable-Phenotype (%) [4]: 1% and 0% | Population Mitochondria Different-Phenotype (%) [4]: 63% and 78% | Population Mitotic Cells (%) [4]: 72% and 35% | Population Normal (%) [4]: 91% | Population Pyknosed Nuclei (%) [4]: 19% and 20% | Population Tubulin-Different-Phenotype (%) [4]: 64% and 62% | Total Cell Count [4]: 580 and 361 | Population Apoptotic (%) [5]: 30% and 28% | Population Fragmented Nuclei (%) [5]: 13% | Population Healthy Nuclei (%) [5]: 79% | Population Hoechst High Intensity Objects (%) [5]: 1% and 3% | Population Membrane Permeable-Phenotype (%) [5]: 1% and 0% | Population Mitochondria Different-Phenotype (%) [5]: 21% | Population Mitotic Cells (%) [5]: 69% and 71% | Population Normal (%) [5]: 98% and 96% | Population Pyknosed Nuclei (%) [5]: 6% and 7% | Population Tubulin-Different-Phenotype (%) [5]: 16% and 10% | Total Cell Count [5]: 841 and 675 | Population Apoptotic (%) [6]: 37% and 60% | Population Fragmented Nuclei (%) [6]: 14% | Population Healthy Nuclei (%) [6]: 72% and 74% | Population Hoechst High Intensity Objects (%) [6]: 8% and 6% | Population Membrane Permeable-Phenotype (%) [6]: 1% | Population Mitochondria Different-Phenotype (%) [6]: 57% and 64% | Population Mitotic Cells (%) [6]: 62% and 40% | Population Normal (%) [6]: 91% and 93% | Population Pyknosed Nuclei (%) [6]: 12% and 11% | Population Tubulin-Different-Phenotype (%) [6]: 55% | Total Cell Count [6]: 706 and 531
